According to the EternaBench riboswitch data:

System: MS2 coat protein
Experiment: apparent Kd, MS2 coat protein; higher = weaker binding; RNA-MaP array; FMN 200 µM where present
How it was run: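 Two titrations, one without ligand and one with constant ligand, were run with SNAP-549-labelled MS2 coat protein from 0.7 or 1.5 nM, doubling to 3 µM. The targets were designs transcribed by stalled E. coli RNA polymerase on Illumina sequencing-chip clusters, in 100 mM Tris-HCl pH 7.5, 80 mM KCl, 4 mM MgCl2, BSA, DTT, yeast tRNA and Tween-20. The apparent Kd is the median of filtered per-cluster binding-curve fits, with green signal normalised to red-channel RNA signal and control-cluster median Fmax.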

[1] = designed as: OFF switch for flavin mononucleotide, no ligand
[2] = ligand present: flavin mononucleotide, designed as: OFF switch for flavin mononucleotide
[3] = designed as: ON switch for flavin mononucleotide, no ligand
[4] = ligand present: flavin mononucleotide, designed as: ON switch for flavin mononucleotide

“AGAAAGUCAGGAUAUCAGAAUAAGUCGAAAACGACUAGUAAUGAGAAGGGACAUGAGGAUCACCCAUGUAAGAA” was tested. Which “apparent Kd” value [1] did it give?
Its value is 30.6 nM.

And the “apparent Kd” value [2]?
Its value is 37.4 nM.

How did the “apparent Kd” value [1] turn out when “AAAUCCAACGAAGGAUAUACAAACAUGAGGAUCACCCAUGUGUCUUUCGUGUAACUGGAAUUCGGGUAGAAGGUCGUUGACAUA” was run?
Its value is 11.8 nM.

What about the “apparent Kd” value [2] of the same sequence?
The value was 17.6 nM.

For “GUUUUCGCGUGAGGAUAUGCUCGCAUUUCAAGAGCAGAAGGUAUGUCUAUAGACAUGAGGAUCACCCAUGUAUUUAUCAUUGAA”, which “apparent Kd” value [3] is on record?
Its value is 226 nM.

What about the “apparent Kd” value [4] of the same sequence?
Its value is 160 nM.

Which results are given for “UGAUACUGAGAGAAGGUUCAAACUACAUAUUGCAUACAUGAGGAUCACCCAUGUUGGUGAAUAAGAAAGGAUAUUUUACUAUAU”?
apparent Kd [1]: 47 nM; apparent Kd [2]: 32.8 nM

How did the “apparent Kd” value [3] turn out when “CAGUGCUGUCGAGAGGAUAUGCGGUGAUGGACAUGAGGAUCACCCAUGUUAGCGACAGCAUCACGGCAGAAGGCUCUACCCACUG” was run?
Its value is 29.4 nM.

And the “apparent Kd” value [4]?
The value was 17 nM.

For “GUGUUGGUAGGAUAUCCACCGACAAACAUGAGGAUCACCCAUGUGACGCUCCCUUGUCUUGGAGAAGGGCCGGCAU”, which “apparent Kd” value [1] is on record?
The value was 50.4 nM.

And the “apparent Kd” value [2]?
Its value is 49.1 nM.

With “ACUUUAGUAUCACAUGUAUUACAUGAGGAUCACCCAUGUUACUAGGAUAUGUAUUAGAAUUUACAACAGAAGGAGUAAGAAUGU” as the sequence, how does the “apparent Kd” value [1] read?
The value was 8.17 nM.

What about the “apparent Kd” value [2] of the same sequence?
The value was 9.83 nM.

Which “apparent Kd” value [1] does the source give for “GGACGGAAAGUGAGGAUAUGCUCUACCUCGGUAGAGCAGAAGGCACAUGAGGAUCACCCAUGUGAUUGCUGUUC” here?
The value was 27.1 nM.

What about the “apparent Kd” value [2] of the same sequence?
The value was 261 nM.

“ACUUUGUUUGAGAAGGUGAAGUGGAAACAUGAGGAUCACCCAUGUAUUAGGAAGCCUGGUUUUGUCAAGGAUAUCGGGUAAAGA” was tested. Which “apparent Kd” value [3] did it give?
The value was 12 nM.

And the “apparent Kd” value [4]?
Its value is 10.1 nM.

Which results are given for “AUUACAUGAGGAUCACCCAUGUACGGCACGUUUCAAAACACUGAGGAUAUACGAUAUGUAGGAACGUAGAAGGCAGUGGGUGCA”?
apparent Kd [3]: 99.7 nM; apparent Kd [4]: 34 nM

With “GCUAGUAUUGCAGGAUAUUGAGAAUAAUUAUGGCAAGAAGGGCAUAACAUGAGGAUCACCCAUGUAUUCCUUAGUGAUACUAGC” as the sequence, how does the “apparent Kd” value [1] read?
Its value is 9.07 nM.

And the “apparent Kd” value [2]?
The value was 8.33 nM.

What does the source list for “GUUGUGUAAGGAUAUGCCUGGCCGUGAGGCCAGAUUGAAUGGCAGAAGGUACAUGAGGAUCACCCAUGUACGGG”?
apparent Kd [1]: 33.2 nM; apparent Kd [2]: 188 nM

What does the source list for “GUGUACAGAGGAUAUACAUAAGCUAGGAAACUAGCUACUUCACAUGAGGAUCACCCAUGUAGAAGGCUGUACAC”?
apparent Kd [1]: 16.1 nM; apparent Kd [2]: 16.3 nM

For “CAGGUAGACUGAGGAUAUACAAAAGACCUAGUCUAUCUAGGUCAACUCACAUGAGGAUCACCCAUGUAGAAGGCAGUCUGCCUG”, which “apparent Kd” value [1] is on record?
The value was 19.3 nM.

What about the “apparent Kd” value [2] of the same sequence?
The value was 70.9 nM.

With “GUCAGCUCGUGAGGAUAUACCACACUGCUUCGGCAGUGUAUUAAGAUCACAUGAGGAUCACCCAUGUAGAAGGCACGAGCUGAU” as the sequence, how does the “apparent Kd” value [1] read?
Its value is 6.32 nM.

And the “apparent Kd” value [2]?
Its value is 34.2 nM.

For “UUUUAACAUGAGGAUCACCCAUGUGAGGAUAUCGAAAUUUAUAUUAAUAUUAUUUUAUCGAGAAGGCACAUUUU”, which “apparent Kd” value [1] is on record?
The value was 96.1 nM.

And the “apparent Kd” value [2]?
The value was 124 nM.

How did the “apparent Kd” value [1] turn out when “GGUUAUUGCAAGGAUAUGCUUUUUUUUUAUAUUGCAGAAGGUGCAACAUGAGGAUCACCCAUGUUGGAGGGAUU” was run?
The value was 30.9 nM.

And the “apparent Kd” value [2]?
Its value is 59.5 nM.

How did the “apparent Kd” value [1] turn out when “GUUUUUUCUCAUGUACAUGAGGAACAUGAGGAUCACCCAUGUAGAAGGAAUUUUUUUAAGUUUAGUUAGGAUAUACAUAUAUUG” was run?
Its value is 48.8 nM.

And the “apparent Kd” value [2]?
The value was 28.6 nM.

“UUGUGCUGAGAGAAGGUUCAAACUACAUAUUGCGCACAUGAGGAUCACCCAUGUUGGUGAAUAAGAAAGGAUAUUUUACUGUAU” was tested. Which “apparent Kd” value [1] did it give?
The value was 244 nM.

And the “apparent Kd” value [2]?
The value was 184 nM.

For “GGACGUCACAUUCACAUGAGGAUCACCCAUGUCAAAAGACAUGAGGAUAUGGAUCCUAAUUGGAUCCAGAAGGCAUGGACGUCC”, which “apparent Kd” value [3] is on record?
The value was 1140 nM.

And the “apparent Kd” value [4]?
The value was 70.6 nM.

Which “apparent Kd” value [3] does the source give for “GAGUAGUCAAAAGGAUAUUGAUUAUUGUAGGAUCAAGAAGGUUUUAACAUGAGGAUCACCCAUGUAGGACUAUUCCUGUGUAUC” here?
The value was 16.6 nM.

What about the “apparent Kd” value [4] of the same sequence?
Its value is 12.2 nM.

What does the source list for “GCCUCAUAGUAGAAGGGACUUCGGCUGUUAAGCAUCAUCUCCAUAUCACAUGAGGAUCACCCAUGUCAGGAUAUACUAAGAGGC”?
apparent Kd [1]: 6.95 nM; apparent Kd [2]: 14.4 nM

How did the “apparent Kd” value [1] turn out when “UUAAUUAAUUAAUUGCAGUUUACAUGAGGAUCACCCAUGUAUAAGGAUAUCGUCAGGAAUACUGACGAGAAGGUAUACAUCUGC” was run?
The value was 19 nM.

What about the “apparent Kd” value [2] of the same sequence?
The value was 31.8 nM.

Which results are given for “GAUUAACAUGAGGAUCACCCAUGUGAGGAUAUGGAAUGGCUCAUUUUUUGAUUCCCGUCUAGAAGGCACAUCUU”?
apparent Kd [1]: 71.8 nM; apparent Kd [2]: 83.8 nM

Which “apparent Kd” value [3] does the source give for “ACAUGCAUAGCGAUAUGAUCGAGAGAUCAUGUCGCUAAAGUUAGAAGGACAUGAGGAUCACCCAUGUAGGAUAUGGGAGCAUGA” here?
Its value is 43.1 nM.

And the “apparent Kd” value [4]?
The value was 9.96 nM.

Which results are given for “GCGAUAAACGAGGAUAUCGUAUCGGAAACGAUACGAGAAGGUGUAACAUGAGGAUCACCCAUGUUCCUCAACGC”?
apparent Kd [1]: 38.4 nM; apparent Kd [2]: 38.4 nM

For “GCCAUCGCAUGAGGAUAUGGUCAGCUUUGCUGACCAGAAGGCAUGUCAAUAGACAUGAGGAUCACCCAUGUAGUUAAGAUGGCA”, which “apparent Kd” value [3] is on record?
The value was 797 nM.

And the “apparent Kd” value [4]?
The value was 54 nM.
